Tests used:
HA-Ras cells = assay: Cell viability of transformed astrocytes expressing HRAS G12V; format: cell-based, human; details: read-out: EC50 (cell viability), 1% serum, 96h
Procedure, shortened: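 Human astrocytes immortalized with E6/E7/hTERT and transformed by HRAS G12V expression were treated with test compound in 1% serum for 96 h, then viability was measured. At least three independent biological replicates; experiments repeated at least three times; mean ± SD.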

[1] = tested on: MGG8 orthotopic brain tumors; assay: Orthotopic MGG8 GSC mouse model: tumor growth and survival; format: in vivo; details: MGG8-bearing mice; YTX-7739 30 mg/kg, TMZ 5mg/kg, IP
Procedure, shortened: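 Fluc-expressing MGG8 GSCs (1–5 × 10⁴) implanted into left forebrain of male/female athymic nude mice; treatment began once tumors bioluminescence-detected (D-luciferin 150 mg/kg IP). Groups (n=8): vehicle (0.5% methylcellulose + 0.2% Tween80 in saline), test compound 30 mg/kg, TMZ 5 mg/kg (in 5% dextrose), or combination, IP. Tumor growth by bioluminescence; Kaplan-Meier survival, two-sided log-rank test; study ended at six months.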

[2] = tested on: 83 GSC orthotopic brain tumors; assay: Orthotopic 83 GSC mouse model: tumor growth and survival; format: in vivo; details: 83-bearing mice; YTX-7739 30mg/kg, TMZ 10mg/kg, IP
M120 = assay: Short-term cell viability of recurrent GSC line M120; format: cell-based, human; details: YTX-7739 at 10 μM, TMZ 50–100μM

Row | Compound | EC50 (HA-Ras cells) | survival [1] | survival percentage at six months after tumor implantation [1] | median survival [2] | tumor growth [2] | short-term cell viability (M120)
1 | Cc1nnc(-c2ccc(N3CCC(Oc4cc(F)ccc4Cl)CC3)nn2)o1 [CAY10566] | 18.6 nM |  |  |  |  | 
2 | Cn1nnc2c(C(N)=O)ncn2c1=O [TMZ, Temozolomide] |  | 106.5 days | 25% | 32 days | initially delayed tumor growth | ineffective

— article PMC9942236 (Science translational medicine, 2023)
